According to paper PMC4351919 (Journal of biological inorganic chemistry : JBIC : a …, 2014):

Columns and labels:
[1] = Determination of aqueous solubility; type: physicochemical; conditions: Milli-Q water, room temperature
Outline: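 Modified OECD method. Saturated solutions made in Milli-Q water at room temperature with repeated ultrasonication. Undissolved material removed through a 0.45 μm filter. Filtrate diluted in 1 % HNO3, and platinum quantified by ICP-MS (RF 1500 W, 194Pt/195Pt monitored, Re internal isotope, 10 replicates) to calculate solubility.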

[2] = Lipophilicity as chromatographic retention factor log kw; type: physicochemical; conditions: RP-HPLC, extrapolated to 0 % MeOH
Outline: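 RP-HPLC on a C18 column (4.6 × 250 mm, 5 μm) at 25 °C, 1 ml/min, isocratic 0.1 % TFA(aq)/MeOH, UV 210 nm, with uracil for dead time t0. Each compound run in triplicate at ≥3 MeOH compositions; k = (tR − t0)/t0. log kw obtained by linear extrapolation of log k versus %MeOH to 0 % MeOH.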

[3] = Lipophilicity as n-octanol/water partition coefficient; type: physicochemical; conditions: shake flask
Outline: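 Modified OECD shake-flask method. Compound dissolved in water pre-saturated with 1-octanol, and aqueous Pt measured by ICP-MS after dilution in 1 % HNO3. Solution then mixed 1:1 with water-saturated 1-octanol and shaken 1 h. After phase separation, aqueous Pt re-measured; octanol content taken as the loss from the stock to give log Po/w.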

[4] = test system: murine leukemia model L1210; experiment: Cytotoxicity assay; type: cell-based; conditions: read-out: IC50 mean ± SD, L1210; MTT assay, 72 h exposure
Outline: (§1)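 Cells (L1210 in RPMI 1640; CT-26 in DMEM/F12; both with 10 % FCS, 37 °C, 5 % CO2) seeded at 2 × 10^3/well and allowed 24 h recovery. 10 mM DMSO stocks serially diluted in medium; final DMSO ≤0.5 %. After 72 h exposure, viability read by MTT (EZ4U). IC50 reported as mean ± SD of at least three independent experiments.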

[5] = test system: murine colon cancer cell model CT-26; experiment: Cytotoxicity assay; type: cell-based; conditions: MTT assay, 72 h exposure; for IC50: read-out: IC50 mean ± SD, CT-26
Outline: as §1

[6] = Tissue distribution of platinum after single dose oral administration; type: in vivo, Balb/c mice; conditions: 2 h after single oral dose 40 mg/kg, mice
[7] = type: in vivo, Balb/c mice; conditions: CT-26-bearing mice
CH1 = conditions: read-out: IC50 (CH1); MTT assay, 96 h exposure; cited from earlier work
SW480 = conditions: read-out: IC50 (SW480); MTT assay, 96 h exposure; cited from earlier work
A549 = conditions: read-out: IC50 (A549); MTT assay, 96 h exposure; cited from earlier work
[8] = SEC-ICP-MS study in mice serum after single dose oral administration; type: in vivo; conditions: serum 2 h after single oral dose
Outline: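 Balb/c mice dosed orally once at 40 mg/kg (water, 1 % DMSO). Under anesthesia at 2 h, blood taken by heart puncture; serum isolated (3000 rpm, 10 min, twice), stored at −20 °C, then diluted in PBS. SEC on Superdex 200 (10–600 kDa), 100 mmol/l ammonium acetate pH 7.4, 0.7 ml/min, with online ICP-MS Pt trace. References: compounds in PBS, fresh or after 1 and 24 h at 37 °C.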

CT-26 cells = experiment: Anticancer activity against CT-26 cells in vivo; parameters: species or system Balb/c mice; conditions: CT-26-bearing mice, i.p. days 4, 7, 11, 14; 8.5 mg/kg for 1, 10 mg/kg for 2
Outline: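 CT-26 cells (5 × 10^5) injected s.c. into right flank of female Balb/c mice. Test compound given i.p. as freshly prepared aqueous solution on days 4, 7, 11 and 14. Daily distress checks. Tumor size measured regularly by caliper; volume = length × width²/2. Mice sacrificed at day 15, 24 h after last dose.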

[9] = 15 min after oral application, clinical trials; cited from earlier work
[10] = cited from earlier work

Row | SMILES | Aqueous solubility [1] | Lipophilicity (log kw) [2] | Lipophilicity (log Po/w) [3] | IC50 [4] | IC50 [5] | Percentage of platinum amount found in serum relative to the administered platinum dose [6] | Platinum level in serum [6] | IC50 (CH1) | IC50 (SW480) | IC50 (A549) | further results
1 | CC[NH][Pt]([Cl])([Cl])([NH]CC)([O]C(=O)CCC(=O)OCC)[O]C(=O)CCC(=O)OCC [Compound 1, (OC-6-33)-dichloridobis((4-ethoxy)-4-oxobutanoato)bis(ethylamine)platinum(IV)] | 1940 ± 20 µg/mL | 2.87 ± 0.01 | 0.72 ± 0.03 | 1500 ± 400 nM | 5700 ± 200 nM | ~ 16 % Pt | ~ 2 μg/ml | 61 ± 15 nM | 300 ± 50 nM | 1000 ± 400 nM | Platinum level in blood pellet [6]: ~ 1 μg/g; Platinum level in kidneys [6]: ~ 4 μg/g; Platinum level in liver [6]: ~ 9 μg/g; Platinum level in lungs [6]: ~ 1 μg/g; Increase of platinum level in tumor at the higher oral dose ([7]; 51.7 vs 34.1 mg/kg p.o., multiple dose): up to 30%
2 | [NH2][Pt]1([NH2])([O]C(=O)CCC(=O)NC2CCCC2)([O]C(=O)CCC(=O)NC2CCCC2)[O]C(=O)C2(CCC2)C(=O)[O]1 [Compound 2, (OC-6-33)-diammine(cyclobutane-1,1-dicarboxylato)bis((4-cyclopentylamino)-4-oxobutanoato)platinum(IV)] | 10200 ± 40 µg/mL | 2.99 ± 0.06 | 0.77 ± 0.06 | > 50000 nM | > 50000 nM | ~ 1.5 % Pt | ~ 0.15 μg/ml | 15000 ± 5000 nM | > 500000 nM | > 500000 nM | Platinum accumulation in all organ samples [6]: less than 0.5 μg/g; Free intact platinum(IV) complex in serum [8]: ~ 5%; In vivo anticancer activity (tumor volume), intraperitoneal application (CT-26 cells): inactive; Platinum in liver, kidney and serum after i.p. versus oral administration ([7]; 10 mg/kg i.p. vs 40 mg/kg p.o., multiple dose): tenfold higher; Platinum concentrations in all tissues after oral application ([7]; multiple dose p.o. 40 mg/kg, day 15): < 0.5 µg/g
3 | CC(=O)[O][Pt]([NH2])([Cl])([Cl])([NH]C1CCCCC1)[O]C(C)=O [Satraplatin, (OC-6-43)-bis(acetato)amminedichlorido(cyclohexylamine)platinum(IV), reference compound] | 100 ± 10 µg/mL | 1.49 ± 0.03 | 0.23 ± 0.01 | 2500 ± 200 nM | 2900 ± 300 nM | ~ 4 % Pt | – | 100 ± 20 nM | 1500 ± 100 nM | 6400 ± 400 nM | Fold more active than 1 in CT-26 cells [5]: ~ 2 fold; Times lower platinum concentrations in the investigated tissues than compound 1 [6]: 2-3 times; Presence of intact parent drug in serum [8]: absence of intact satraplatin; Parent drug in patients' plasma ultrafiltrate [9]: no parent drug was detected
4 | N.N.O=C([O-])C1(C(=O)[O-])CCC1.[Pt+2] [carboplatin] | – | – | – | – | – | – | – | – | – | – | Injected dose recovered in urine [10]: ~90%
